Source: PubChem BioAssay
Only some compounds are listed: those with a hit (about 2.2% of all), similar ones and a draw of the others.
GalR3 antag = blocks the human galanin receptor 3. O60755. inhibition, % at 3 µM. 360,000 tested, 0.44% active. AID 651719. HEK293 GalR3-CNG cAMP membrane potential fluorescence; galR3 body fused to GalR1 C-terminus;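 active = inhibition above the screen-wide average plus 3 SD, cut at about 13% in these data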;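 also: forskolin and galanin both at EC90 stimulate the cells; cAMP rise reported by CNG channel membrane potential dye signal; 0% = forskolin plus galanin with DMSO and 100% = forskolin alone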
Target sequence (O60755 1-299 limits assumed): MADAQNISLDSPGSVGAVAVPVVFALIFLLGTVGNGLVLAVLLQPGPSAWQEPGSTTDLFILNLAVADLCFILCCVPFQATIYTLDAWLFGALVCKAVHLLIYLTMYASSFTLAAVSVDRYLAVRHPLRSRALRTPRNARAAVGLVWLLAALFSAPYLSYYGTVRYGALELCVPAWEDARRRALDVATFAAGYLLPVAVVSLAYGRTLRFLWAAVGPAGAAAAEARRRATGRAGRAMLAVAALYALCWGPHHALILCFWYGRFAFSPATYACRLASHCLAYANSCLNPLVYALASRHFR
Env fusion inh = inhibitors of HIV Env-mediated cell fusion; HeLa-JRFL Env/CEM21 cell fusion, luciferase; inhibition, % at 12.3 µM; 360,000 tested, 1.1% active; AID 651610;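 active = mean replicate inhibition score of at least 50 and every replicate individually at or above 50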;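 also: 0% = plate neutral controls and 100% = maraviroc near 300 nM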
GAA850 FXN act = increases GAA850 frataxin promoter reporter activity; AID 540364; HEK293 lucGAA850 FXN promoter luciferase reporter, 24 h; percent of 10 µM SAHA response; 360,000 tested, 0.56% active; activation, % at 6 µM;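 active = activation above the average of all compounds screened plus 3 SD, cutoff fixed separately per campaign, cut at about 7.5% in these data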;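 also: 0% = DMSO wells and 100% = 10 µM SAHA wells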
NR2E3 ag-1 = NR2E3 (human) agonism; GST-NR2E3/biotin-RetCOR TR-FRET, 1536-well; inhibition of corepressor binding, % at 4.78 µM; 320,000 tested, 0.12% active;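 active = percent inhibition above the cutoff of mean plus 3 SD of all tested compounds, set per screening campaign, cut at about 20% in these data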;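 also: 0% = DMSO wells and 100% = biotin wells as full block of FRET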
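Format: 1536-well format; test system: GST-NR2E3 and biotin-RetCOR proteins; read-out basis: percent inhibition of TR-FRET ratio; timing: 5 h incubation at 4 °C; detection: time-resolved FRET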
NR2E3 ag-2 = activates human NR2E3 receptor | CHO-S Gal4-NCOR/VP16-NR2E3 two-hybrid, luciferase | inhibition of corepressor binding, % at 3.98 µM | 360,000 tested, 0.35% active | AID 602229;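 active = inhibition above the mean of all tested compounds plus 3 SD, cut at about 70% in these data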;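 also: 0% = DMSO with NR2E3 transfected cells and 100% = cells lacking NR2E3 construct; higher means lower luciferase signal from less NR2E3 corepressor binding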
V-ATPase pHluor = alters yeast V-ATPase proton transport; AID 504577; 350,000 tested, 0.37% active; S. cerevisiae, pHLuorin cytosolic pH fluorescence; response, % at 10 µM; in the data active = response mostly above about 7.3%, no sharp cut-off; inactive = mostly below about 5.4%; also: actives read high
The depositor's hits bear a star; · = not tested or not shown; [ ] = remark or other dose.

SMILES	GalR3 antag	Env fusion inh	GAA850 FXN act	NR2E3 ag-1	NR2E3 ag-2	V-ATPase pHluor
CCCCCOC(=O)C1=C(C)NC(=O)NC1c1ccc(N(C)C)cc1 (stereo not drawn)	-2.7	17.4	1.0	-4.6	-35.3	2.4
CCOC(=O)COn1c(=O)c(C)[n+]([O-])c2ccccc21	-2.0	1.3	-0.5	0.2	-17.9	-6.2
Cc1onc(-c2ccccc2)c1C(=O)OCCOc1cccc(Cl)c1	-4.1	74.7*	-3.2	0.2	-24.6	-4.0
COc1cccc(S(=O)(=O)N[C@H]2CC[C@@H](CCN)O[C@@H]2CO)c1	·	68.0*[16.7 µM]	·	·	·	·
C[C@@H]1CN([C@@H](C)CO)C(=O)c2cc(C3=CCCCC3)cnc2O[C@@H]1CN(C)Cc1ccccc1	·	19.2[16.7 µM]	·	·	·	·
COc1ccccc1-c1nnc(NC(=O)C(C)C)s1	-4.2	·	4.7	-1.1	-8.7	8.0*
COc1ccc(NC(=O)Nc2ccc3c(c2)C(=O)N([C@@H](C)CO)C[C@H](C)[C@@H](CN(C)S(=O)(=O)c2cccs2)OCCCC[C@@H](C)O3)cc1	·	3.3[16.7 µM]	·	·	·	·
CC(=O)c1sc(=S)n(-c2ccccc2)c1C	-5.4	-1.2	-0.7	2.0	-4.8	-1.3
C=CCNC(=O)[C@@H]1[C@H]2C(=O)O[C@H](c3ccccc3)[C@H](c3ccccc3)N2[C@H](c2ccc(OCCO)cc2)[C@@]12C(=O)Nc1ccc(C#CCCO)cc12	·	-51.6[16.7 µM]	·	·	·	·
Cc1ccc(-c2cc(C(=O)NCC3CCCO3)no2)cc1 (stereo not drawn)	1.4	-65.3	5.1	3.3	-97.7	0.3
O=C(N/N=C\c1ccc([N+](=O)[O-])s1)c1cncc(Br)c1	-4.8	103.8*	-7.6	-1.7	5.1	-3.9
CCCNC(=O)N[C@@H]1CC[C@@H](CCn2cc(-c3cccc(F)c3)nn2)O[C@@H]1CO	·	25.3[16.7 µM]	·	·	·	·
COC(=O)c1c(C)oc(C)c1S(=O)(=O)NC(c1ccccc1)c1ccccc1	-6.5	67.8*	5.0	1.6	7.6	-4.9
C[C@@H]1CN([C@@H](C)CO)C(=O)c2cc(NS(=O)(=O)c3ccc(F)cc3)ccc2O[C@@H](C)CCCCO[C@@H]1CN(C)C(=O)CCCN(C)C	·	16.6[16.7 µM]	·	·	·	·
O=C(C[C@H]1C[C@H]2c3cc(NC(=O)Cc4ccncc4)ccc3O[C@H]2[C@@H](CO)O1)NCc1ccncc1	·	93.4*[16.7 µM]	·	·	·	·
CC(=O)c1sc2c(c1OC(=O)c1ccccc1)c(=O)n(-c1ccccc1)c(=S)n2-c1ccccc1	-4.0	61.6*	0.7	·	15.3	-4.6
O=C(NCC[C@@H]1CC[C@H](NC(=O)C2CCCC2)[C@H](CO)O1)c1cc(Cl)cc(Cl)c1	·	4.5[16.7 µM]	·	·	·	·
CCOC(=O)C1CCCN(C(=O)c2ccc3c(=O)n(CCOC)c(=S)[nH]c3c2)C1 (stereo not drawn)	-8.3	65.6*	1.3	-1.4	9.5	6.0
COc1ccc(S(=O)(=O)Nc2ccc3c(c2)CC(=O)N([C@H](C)CO)C[C@H](C)[C@H](CN(C)S(=O)(=O)c2ccc(C)cc2)O3)cc1	·	99.4*[16.7 µM]	·	·	·	·
COc1ccc([C@@H]2[C@@H]3C(=O)N(C(C)(C)C)C(=O)[C@@H]3[C@]3(Cc4ccccc4)C(=O)N(c4cccc(Cl)c4)C(=O)N23)cc1	-1.9	79.7*	1.6	4.9	18.6	-3.1
Cc1noc(C)c1NC(=O)N(C)C[C@@H]1Oc2ccc(NS(=O)(=O)c3c(C)noc3C)cc2CC(=O)N([C@H](C)CO)C[C@H]1C	·	-8.1[16.7 µM]	·	·	·	·
COc1ccc(OCc2nnc3n2N=C(c2ccc(OC)cc2)CS3)cc1	7.2	11.1	2.1	-0.8	-21.1	2.7
C(=N\Nc1nc(Nc2ccccc2)nc(N2CCOCC2)n1)/c1c[nH]c2ccccc12	-6.9	69.7*	·	-0.7	·	·
CC(=O)N(C)C[C@@H]1Oc2ncc(-c3cccc(F)c3)cc2C(=O)N([C@H](C)CO)C[C@@H]1C	·	15.2[16.7 µM]	·	·	·	·
CN1C(=O)c2cc(NC(=O)c3cscn3)ccc2OC[C@@H]2O[C@@H](CC(=O)NCc3ccc(Cl)c(Cl)c3)CC[C@H]21	·	57.2*[16.7 µM]	·	·	·	·
Nc1ccccc1SC(CC(=O)c1ccccc1)c1ccc([N+](=O)[O-])cc1 (stereo not drawn)	-2.9	-145.1	8.0*	·	-54.7	0.0
O=C1CCCc2oc3c(cc(NS(=O)(=O)c4ccc5c6c(cccc46)C(=O)N5)c4ccccc43)c21	40.6*	3.9	4.7	-2.5	-1.8	2.0
